“And” between values parts separate entries of the source, which are not always exact repeats. Equal entries are not always repeated.
Experiments:
Rattus norvegicus [1] = assay: Biodistribution in Rat blood after 24 hours of iv administration; type: ADME, organism-based; settings: in vivo
Method in brief: (§1)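 125I-labeled compound solubilized in normal saline with Tween-20 and given iv to rats, about 5-30 μCi (9-83 μg) per animal. Three to five rats per time point. Rats killed by exsanguination under ether anesthesia at 5 min, 30 min or 24 h. Organs minced, blotted free of blood and counted for radioiodine. Lines with "per g" are % administered dose per gram ± SEM.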

Rattus norvegicus [2] = assay: Compound (125I labeled) was evaluated for the total radioactivity in high-density lipoprotein 5 min after intravenous administration.; type: functional
Method in brief: (§2)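 Rat plasma taken 5 or 30 min after iv dosing of 125I-labeled compound (saline/Tween-20) and run on polyacrylamide gel electrophoresis. Gels sectioned and each section gamma-counted. Radioactivity in each band (stacking gel, lipoproteins, albumin, below-albumin) is given as % of total radioactivity applied to the gel.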

Rattus norvegicus [3] = assay: (§3) Biodistribution in Rat liver after 30 minutes of iv administration; type: ADME, organism-based; settings: in vivo, 0.5 h; method in brief: as §1
Rattus norvegicus [4] = assay: Biodistribution in Rat lung after 24 hours of iv administration; type: ADME, organism-based; settings: in vivo; method in brief: as §1
Rattus norvegicus [5] = assay: Liver radioactivity after iv administration of compound (30 min) in rats; type: functional, organism-based
Method in brief: (§4)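 Rats (3-5 per time point) dosed iv with about 5-30 μCi (9-83 μg) of 125I-labeled compound in saline containing Tween-20. Killed by exsanguination under ether at 5 min, 30 min or 24 h. Liver removed, minced, blotted and counted. Values are % administered dose per organ, based on each animal's actual liver weight, ± SEM.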

Rattus norvegicus [6] = assay: Biodistribution in Rat lung after 30 minutes of iv administration; type: ADME, organism-based; settings: in vivo, 0.5 h; method in brief: as §1
Rattus norvegicus [7] = assay: Liver radioactivity after iv administration of compound (5 min) in rats; type: functional, organism-based; method in brief: as §4
Rattus norvegicus [8] = assay: Compound (125I labeled) was evaluated for the total radioactivity in low-density lipoprotein, at 30 min after intravenous administration.; type: functional; method in brief: as §2
Rattus norvegicus [9] = assay: Biodistribution in Rat liver after 5 minutes of iv administration; type: ADME, organism-based; settings: in vivo; method in brief: as §1
Rattus norvegicus [10] = assay: Biodistribution in Rat heart after 24 hours of iv administration; type: ADME, organism-based; settings: in vivo; method in brief: as §1
Rattus norvegicus [11] = assay: Biodistribution in Rat liver after 24 hours of iv administration; type: ADME, organism-based; settings: in vivo; method in brief: as §1
Rattus norvegicus [12] = assay: Compound (125I labeled) was evaluated for the total radioactivity in stacking gel at 30 min after intravenous administration.; type: functional; method in brief: as §2
Rattus norvegicus [13] = assay: Compound (125I labeled) was evaluated for the total radioactivity in albumin 5 min after intravenous administration.; type: functional; set-up: concentration or dose not given beside the values; method in brief: as §2
Rattus norvegicus [14] = assay: Biodistribution in Rat blood after 5 minutes of iv administration; type: ADME, organism-based; settings: in vivo; method in brief: as §1
Rattus norvegicus [15] = assay: as §3; type: ADME, organism-based; settings: in vivo, 0.5 h; method in brief: as §1; remark: listed apart in the source
Rattus norvegicus [16] = assay: Compound was evaluated for the lipid soluble radioactivity extracted from rat liver at 0.5 hr after intravenous administration.; type: functional
Method in brief: (§5)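 Liver and plasma taken 0.5 or 24 h after iv dosing of 125I-labeled compound in rats (n = 3-5). Extracted by a modified Folch procedure; value is % lipid (CHCl3/MeOH)-extractable radioactivity ± SEM. Extracts run on TLC in hexane/ethyl acetate 5:2 against unlabeled standard, then 1-cm strips counted to give % parent compound.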

Rattus norvegicus [17] = assay: Compound (125I labeled) was evaluated for the total radioactivity in albumin at 30 min after intravenous administration.; type: functional; set-up: concentration or dose not given beside the values; method in brief: as §2
Rattus norvegicus [18] = assay: Compound was evaluated for the lipid soluble radioactivity extracted from rat plasma at 0.5 hr after intravenous administration.; type: functional; method in brief: as §5
Rattus norvegicus [19] = assay: Compound (125I labeled) was evaluated for the total radioactivity in stacking gel 5 min after intravenous administration.; type: functional; method in brief: as §2
Rattus norvegicus [20] = assay: Biodistribution in Rat heart after 30 minutes of iv administration; type: ADME, organism-based; settings: in vivo, 0.5 h; method in brief: as §1
Rattus norvegicus [21] = assay: Biodistribution in Rat blood after 30 minutes of iv administration; type: ADME, organism-based; settings: in vivo, 0.5 h; method in brief: as §1
Rattus norvegicus [22] = assay: Biodistribution in Rat lung after 5 minutes of iv administration; type: ADME, organism-based; settings: in vivo; method in brief: as §1
Rattus norvegicus [23] = assay: Compound (125I labeled) was evaluated for the total radioactivity in high-density lipoprotein, at 30 min after intravenous administration.; type: functional; method in brief: as §2
Rattus norvegicus [24] = assay: Compound (125I labeled) was evaluated for the total radioactivity in low-density lipoprotein 5 min after intravenous administration.; type: functional; set-up: concentration or dose not given beside the values; method in brief: as §2
Rattus norvegicus [25] = assay: Evaluated for the total radioactivity in below albumin at 30 min after intravenous administration.; type: functional; method in brief: as §2
Rattus norvegicus [26] = assay: Biodistribution in Rat heart after 5 minutes of iv administration; type: ADME, organism-based; settings: in vivo; method in brief: as §1
Rattus norvegicus [27] = assay: Compound was evaluated for the lipid soluble radioactivity extracted from rat plasma at 24 hr after intravenous administration.; type: functional; method in brief: as §5
Rattus norvegicus [28] = assay: Compound was evaluated for the lipid soluble radioactivity extracted from rat liver at 24 hr after intravenous administration.; type: functional; method in brief: as §5
Rattus norvegicus [29] = assay: Liver radioactivity after iv administration of compound (24 h) in rats; type: functional, organism-based; method in brief: as §4

| Biodistribution (Rattus norvegicus [1]) | Biodistribution (Rattus norvegicus [3]) | Biodistribution (Rattus norvegicus [4]) | Biodistribution (Rattus norvegicus [6]) | Biodistribution (Rattus norvegicus [9]) | Biodistribution (Rattus norvegicus [10]) | Biodistribution (Rattus norvegicus [14]) | Biodistribution (Rattus norvegicus [15]) | Biodistribution (Rattus norvegicus [20]) | Structure (SMILES) | Total radioactivity (Rattus norvegicus [2]) | Radioactivity (Rattus norvegicus [5]) | Radioactivity (Rattus norvegicus [7]) | Total radioactivity (Rattus norvegicus [8]) | Total radioactivity (Rattus norvegicus [12]) | Total radioactivity (Rattus norvegicus [13]) | Extracted (Rattus norvegicus [16]) | Parent compound (Rattus norvegicus [16]) | Total radioactivity (Rattus norvegicus [17]) | Parent compound (Rattus norvegicus [18]) | Total radioactivity (Rattus norvegicus [19]) | also measured |
| --- | --- | --- | --- | --- | --- | --- | --- | --- | --- | --- | --- | --- | --- | --- | --- | --- | --- | --- | --- | --- | --- |
| 0.07% | 5.24% | 0.09% | 0.67% | 0.6% and 6.94% | 0.05% | 1.46% | 5.24% | 0.65% | Nc1c(I)cc(I)c(CCCCCCCCCCCC(=O)OCC(COC(=O)CCCCCCCCCCCc2c(I)cc(I)c(N)c2I)OC(=O)CCCCCCCCCCCc2c(I)cc(I)c(N)c2I)c1I | 27.2% | 45.7 | 53.8 | 6.2% | 5.8% | 30.2% | 76.5% | 68.8% | 40.6% | 24.1% | 24.4% | Biodistribution (Rattus norvegicus [11]): 0.1% and 0.71%; Biodistribution (Rattus norvegicus [21]): 0.91%; Biodistribution (Rattus norvegicus [22]): 1.13%; Total radioactivity (Rattus norvegicus [23]): 33.6%; Total radioactivity (Rattus norvegicus [24]): 12.7%; Total radioactivity (Rattus norvegicus [25]): 5.5% and 12.6%; Biodistribution (Rattus norvegicus [26]): 2.67% |
| 0.07% | 4.2% | 0.08% | 1.03% | 0.67% and 4.76% | 0.03% | 4.78% | 4.2% | 0.87% | CCCCCCCCCCCCCCCC(=O)OC(COC(=O)CCCCCCCCCCCCCCCCc1c(I)cc(I)c(N)c1I)COC(=O)CCCCCCCCCCCCCCCCc1c(I)cc(I)c(N)c1I | 34.4% | 32.7 | 33.8 | 14.2% | 9.7% | 26.2% | 42.3% | 25.3% | 37.1% | 28.8% | 2.5% | Extracted (Rattus norvegicus [27]): 44.1%; Parent compound (Rattus norvegicus [27]): 18%; Extracted (Rattus norvegicus [28]): 63.5%; Parent compound (Rattus norvegicus [28]): 17.3%; Biodistribution (Rattus norvegicus [11]): 0.13% and 0.37%; Radioactivity (Rattus norvegicus [29]): 2.59; Extracted (Rattus norvegicus [18]): 70.9%; Biodistribution (Rattus norvegicus [21]): 1.97%; Biodistribution (Rattus norvegicus [22]): 1.45%; Total radioactivity (Rattus norvegicus [23]): 24.8%; Total radioactivity (Rattus norvegicus [24]): 32.9%; Biodistribution (Rattus norvegicus [26]): 0.87% |
| 0.05% | 10.4% | 2.64% | 6.63% | 0.44% and 8.02% | 0.19% | 2.15% | 10.38% | 0.82% | Nc1c(I)cc(I)c(CCC(=O)OCC(COC(=O)CCc2c(I)cc(I)c(N)c2I)OC(=O)CCc2c(I)cc(I)c(N)c2I)c1I | 38.4% | 75.5 | 60.5 | 27.6% | 20.2% | 10.5% | 94.8% | 97.3% | 13.8% | 94.5% | 18.3% | Extracted (Rattus norvegicus [27]): 83.3%; Parent compound (Rattus norvegicus [27]): 68.2%; Extracted (Rattus norvegicus [28]): 91.1%; Parent compound (Rattus norvegicus [28]): 96.5%; Radioactivity (Rattus norvegicus [29]): 86.2; Extracted (Rattus norvegicus [18]): 89%; Biodistribution (Rattus norvegicus [21]): 1.71%; Biodistribution (Rattus norvegicus [22]): 6.69%; Total radioactivity (Rattus norvegicus [23]): 34.5%; Total radioactivity (Rattus norvegicus [24]): 29.6%; Total radioactivity (Rattus norvegicus [25]): 3.2% and 4.1%; Biodistribution (Rattus norvegicus [26]): 1.93% |
